Source: ChEMBL document CHEMBL4130469, “C-Methylated Flavonoid Glycosides from Pentarhizidium orientale Rhizomes and Their Inhibitory Effects on the H1N1 Influenza Virus” (J Nat Prod, 2017)

Tests used:
[1] = Cytotoxicity against MDCK cells after 2 days by MTT assay; type: cell-based, Canis lupus familiaris; settings: dog
Outline: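 Uninfected MDCK cells seeded at 1 × 10^5 cells/well and grown 24 h. Washed with PBS, then exposed to graded compound concentrations in fresh DMEM, each in triplicate, for 2 days. Viability by MTT (2 mg/mL), 4 h further incubation; CC50.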

[2] = system: Influenza A virus; assay: Antiviral activity against Influenza A virus (A/PR/8/34 (H1N1)) infected in MDCK cells assessed as reduction in virus-induced cytopathic effect after 3 days by MTT assay; type: functional, organism-based; settings: A/Puerto Rico/8/1934(H1N1), 72 h
Outline: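 MDCK cells grown in DMEM with 10% FBS at 37 °C and 5% CO2, seeded at 1 × 10^5 cells/well, and cultured 24 h. Infected 2 h in DMEM with 0.15 μg/mL trypsin and 5 μg/mL BSA, then given DMEM with 10 μg/mL trypsin and a range of compound concentrations, in triplicate. After 3 days, MTT (2 mg/mL) added for 4 h at 37 °C; formazan dissolved in DMSO, A550 read; EC50.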

[3] = Inhibition of neuraminidase activity in H9N2 A/chicken/Korea/01210/2001 infected in MDCK cells using 4-MU-NANA as substrate pretreated for 30 mins followed by substrate addition measured after 2 hrs by fluorescence assay; type: cell-based, H9N2 subtype; settings: Influenza A virus, A/chicken/Korea/01210/2001, MDCK
[4] = biological target: Neuraminidase (Influenza A virus (A/Puerto Rico/8/1934(H1N1)), UniProt P03468); assay: Inhibition of neuraminidase activity in Influenza A virus (A/PR/8/34 (H1N1)) infected in MDCK cells using 4-MU-NANA as substrate pretreated for 30 mins followed by substrate addition measured after 2 hrs by fluorescence assay; type: cell-based
Neuraminidase (Influenza A virus (A/Puerto Rico/8/1934(H1N1)), UniProt P03468), sequence (P03468 whole entry): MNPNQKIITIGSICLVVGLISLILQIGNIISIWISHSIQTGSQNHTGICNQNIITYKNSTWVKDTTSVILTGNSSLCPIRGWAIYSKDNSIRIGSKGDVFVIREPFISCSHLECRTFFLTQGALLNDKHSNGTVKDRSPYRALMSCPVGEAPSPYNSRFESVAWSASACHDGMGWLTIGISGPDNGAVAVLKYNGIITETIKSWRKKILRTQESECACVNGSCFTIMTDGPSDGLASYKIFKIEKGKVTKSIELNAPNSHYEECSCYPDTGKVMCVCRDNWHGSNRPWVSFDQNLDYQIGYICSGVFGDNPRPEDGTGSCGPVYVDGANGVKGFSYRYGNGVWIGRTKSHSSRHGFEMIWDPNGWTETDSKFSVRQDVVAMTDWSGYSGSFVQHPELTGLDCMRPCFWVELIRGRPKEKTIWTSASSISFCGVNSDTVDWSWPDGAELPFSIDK

SMILES	CC50 at 48 h [1]	EC50 [2]	IC50 [3]	IC50 [4]
Cc1c(O)c(C)c2c(c1O)C(=O)C[C@@H](c1ccccc1O)O2	> 100 µM	22.9 µM	24.1 µM	23.9 µM
COc1ccc(O)c([C@@H]2CC(=O)c3c(O)c(C)c(O)c(C)c3O2)c1	> 100 µM	23 µM	24.6 µM	24.5 µM
COc1ccc([C@@H]2CC(=O)c3c(O)c(C)c(O)c(C)c3O2)cc1	> 100 µM	26.9 µM	27.2 µM	25.2 µM
COc1cc(O)cc([C@@H]2CC(=O)c3c(O)c(C)c(O)c(C)c3O2)c1	> 100 µM	21.4 µM	23.1 µM	24.4 µM
Cc1c(O)c(C)c2c(c1O)C(=O)C[C@@H](c1ccccc1)O2 [DEMETHOXYMATTEUCINOL]	77.6 µM	30.7 µM	31.3 µM	30.3 µM
CCOC(=O)C1=C[C@@H](OC(CC)CC)[C@H](NC(C)=O)[C@@H](N)C1 [OSELTAMIVIR]		0.6 µM	0.0191 µM	
